CHOP UPR activ = apoptotic UPR (CHOP) activation | AID 449763 | activation, % at 10 µM | 330,000 compounds, 0.34% hits | CHO-CHOP luciferase reporter, luminescence; percent of tunicamycin response over DMSO baseline;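 active means at 10 µM dose, activation of 40% or more, normalized to positive control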;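 further: 100% = tunicamycin at 10 µg/mL and 0% = DMSO alone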
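Assay system: CHO cells with stable CHOP pathway luciferase reporter; Buffer or medium: F12 plus 10% serum; Times: 16-18 h cell attachment, then 6 h compound exposure, 37 °C; Signal: luciferase luminescence; Read-out basis: percent activation relative to tunicamycin control; Control set: tunicamycin high control, DMSO low control.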
CHOP inh = blocks CHOP induction under ER stress | CHO-K1 CHOP-promoter luciferase, tunicamycin-induced, 15-18 h | inhibition, % at 10 µM | 220,000 compounds, 3.8% hits;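 active means compounds that reduced the stress-induced luciferase reporter signal by more than about 70% of percent inhibition, limit read from the data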;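 further: 0% = tunicamycin plus vehicle and 100% = wells without tunicamycin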
Jurkat NFkB inh = inhibitors of the PMA/ionomycin-induced NF-kB reporter in Jurkat cells; AID 435003; 330,000 compounds, 0.53% hits; PMA/ionomycin-induced NF-kB luciferase reporter, luminescence; inhibition, % at 4 µM; in the data active means inhibition above about 50%
XBP1 UPR activ = adaptive UPR (XBP1) activation | CHO-XBP1 luciferase reporter, IRE1-XBP1 UPR activation, luminescence; percent of tunicamycin response, DMSO as zero | activation, % at 20 µM | 330,000 compounds, 0.33% hits | AID 463104;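 active means versus positive control, 20 µM dose yields 30% or more activation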;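 further: 100% = tunicamycin at 10 µg/mL and 0% = DMSO only wells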
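Material: CHO cell line with stable XBP1 luciferase reporter; schedule: 16-18 h cell attachment at 37 °C, then 6 h compound exposure; signal: glow luminescence from Steady-Glo reagent; medium: serum-containing F12 medium, 10% FBS; benchmarks: tunicamycin 10 µg/mL and vehicle-only wells; read-out: percent activation relative to tunicamycin reference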
697 NFkB inh = lowers PMA/ionomycin-induced NF-kB signal in 697 B cells; 697 B-cell NF-kB luciferase reporter, 16 h; inhibition, % at 4 µM; 330,000 compounds, 0.33% hits; AID 435022; in the data active means inhibition above about 35%
Jurkat NFkB conf = inhibitors of the PMA/ionomycin-induced NF-kB reporter in Jurkat cells, retest; shares compounds with Jurkat NFkB inh; Jurkat NF-kB luciferase, 16 h; inhibition, % at 4 µM; 2,700 compounds, 27% hits; AID 435020;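 active means inhibition reaching about 45% at 4 µM in either replicate, limit read from the data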;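 further: plate controls were PMA/ionomycin stimulated DMSO wells for no effect and unstimulated DMSO wells for full effect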
* hit, by the source's call. This excerpt belongs to a sample that is enriched for hits.

Screening COc1ccc(/C=N/Nc2nc(-c3cccnc3)nc3ccccc23)cc1OC returned CHOP UPR activ 6, CHOP inh -11, Jurkat NFkB inh 9, XBP1 UPR activ 17 and 697 NFkB inh -34.
Screening CCC(CC)C(=O)OCC(=O)NC12CC3CC(CC(C3)C1)C2 returned CHOP UPR activ -1, CHOP inh 33, Jurkat NFkB inh 2, XBP1 UPR activ -2 and 697 NFkB inh 22.
`Cc1cccc(/C=N/Nc2nncc3ccccc23)c1` gave CHOP UPR activ -4, CHOP inh 33, Jurkat NFkB inh -168, XBP1 UPR activ -3, 697 NFkB inh -181 and Jurkat NFkB conf -101.
Screening O=C(Cc1ccccc1)NCC(=O)OCC(=O)c1cccs1 returned CHOP UPR activ 0, CHOP inh -3, Jurkat NFkB inh 3, XBP1 UPR activ -5 and 697 NFkB inh 16.
For Cc1ccc(CNC(=O)c2ccc(N3CCCC3=O)cc2)cc1 the results were CHOP UPR activ -2, CHOP inh -7, Jurkat NFkB inh -3, XBP1 UPR activ 1 and 697 NFkB inh 7.
Screening CCn1c2ccccc2c2cc(NC(=O)COc3ccc(OC)cc3)ccc21 returned CHOP UPR activ 0, CHOP inh 35, Jurkat NFkB inh -6, XBP1 UPR activ 1 and 697 NFkB inh 6.
Screening COc1ccc(N=C2NC(=O)/C(=C\c3ccco3)S2)cc1 returned CHOP UPR activ 3, CHOP inh -13, Jurkat NFkB inh -5, XBP1 UPR activ 4 and 697 NFkB inh -12.
`CC(C)(C)c1ccc(C(=O)O/N=C(\N)c2ccccc2)cc1` gave CHOP UPR activ -3, Jurkat NFkB inh 71*, XBP1 UPR activ -6, 697 NFkB inh 0 and Jurkat NFkB conf 85*.
`O=C(/C=C/c1ccccc1Cl)c1ccccc(=O)c1O` gave CHOP inh -64.
O=C(CN1C(=O)NC2(CCCCCC2)C1=O)c1ccc(F)cc1 was read as CHOP UPR activ 2, Jurkat NFkB inh 2, XBP1 UPR activ -1 and 697 NFkB inh 8.
For CCN(CC)S(=O)(=O)c1cccc(-c2nc3n(n2)Cc2ccccc2-3)c1 the results were CHOP UPR activ 4, CHOP inh 39, Jurkat NFkB inh -48, XBP1 UPR activ -1 and 697 NFkB inh -55.
`COc1ccc(Cl)cc1NC(=O)CN(C)C(=O)c1cc2c(F)cccc2s1` gave CHOP UPR activ -1, Jurkat NFkB inh 58*, XBP1 UPR activ -3, 697 NFkB inh 1 and Jurkat NFkB conf 17.
Screening CN1CCSc2ccc(C(=O)Nc3cccc(F)c3)cc21 returned CHOP UPR activ 7, CHOP inh 29, Jurkat NFkB inh -153, XBP1 UPR activ 2, 697 NFkB inh -1 and Jurkat NFkB conf -15.
For CN(C)S(=O)(=O)c1ccc(C(=O)OCc2nnc(-c3ccccc3)o2)cc1 the results were CHOP UPR activ 1, CHOP inh -12, Jurkat NFkB inh -33, XBP1 UPR activ 1 and 697 NFkB inh 1.
COc1ccc(-c2nc(-c3cccc(C)c3)nc(N3CCN(C)CC3)c2C#N)cc1 was read as CHOP UPR activ 0, CHOP inh 30, Jurkat NFkB inh 51*, XBP1 UPR activ 0, 697 NFkB inh 6 and Jurkat NFkB conf 9.
For Cc1ccc(-n2c(O)c(C=Nc3ccc4c(c3)OCO4)c3ccccc3c2=O)cc1C the results were CHOP UPR activ 0, CHOP inh 16, Jurkat NFkB inh -3, XBP1 UPR activ 1 and 697 NFkB inh 1.
O=C(Nc1ccc(OC(F)(F)F)cc1)C1CCCN(S(=O)(=O)c2cnc[nH]2)C1 (centres undefined) was read as CHOP UPR activ 1, Jurkat NFkB inh -4, XBP1 UPR activ -4 and 697 NFkB inh 2.
CCn1c2ccccc2c2cc(NC(=O)c3cc(OC)cc(OC)c3)ccc21 was read as CHOP UPR activ 3, CHOP inh -7, Jurkat NFkB inh 60*, XBP1 UPR activ 12, 697 NFkB inh 3 and Jurkat NFkB conf 41.
For O=[N+]([O-])c1ccccc1/C=C/c1ccc2ccccc2n1 the results were CHOP UPR activ 7, Jurkat NFkB inh -153, XBP1 UPR activ 2, 697 NFkB inh -193 and Jurkat NFkB conf -78.
Screening Cc1ccc(-n2[nH]c(C)c(/C=N/NC(=O)c3ccc([N+](=O)[O-])cc3)c2=O)c(C)c1 returned CHOP UPR activ 1, CHOP inh 57, Jurkat NFkB inh -4, XBP1 UPR activ -3 and 697 NFkB inh 2.
Screening COc1cc(Cn2c(-c3nonc3N)nc3ccccc32)ccc1C returned CHOP UPR activ -2, Jurkat NFkB inh 62*, XBP1 UPR activ 10, 697 NFkB inh 6 and Jurkat NFkB conf 46.
`COc1ccc(S(=O)(=O)Nc2cccc(-c3ccc4nncn4n3)c2)cc1F` gave CHOP UPR activ -3, CHOP inh 0, Jurkat NFkB inh 58*, XBP1 UPR activ 4, 697 NFkB inh -7 and Jurkat NFkB conf 50*.
For CC(=O)Nc1ccc(/C=C/c2nc3ccccc3o2)cc1 the results were CHOP UPR activ 5, Jurkat NFkB inh -150, XBP1 UPR activ -1, 697 NFkB inh -145 and Jurkat NFkB conf -100.
Cc1ccc(C2(C)NC(=O)N(CC(=O)NNC(=O)c3ccccc3)C2=O)cc1 (centres undefined) was read as CHOP UPR activ -1, Jurkat NFkB inh -1, XBP1 UPR activ -3 and 697 NFkB inh 14.
Screening CCOc1cccc(-c2nnc3n2N=C(c2cc(OC)ccc2OC)CS3)c1 returned CHOP UPR activ 1, CHOP inh 61, Jurkat NFkB inh 53*, XBP1 UPR activ 11, 697 NFkB inh -64 and Jurkat NFkB conf 48*.
`COc1ccccc1-n1cnc2cc(NCc3cccs3)ccc21` gave CHOP UPR activ 2, Jurkat NFkB inh 51*, XBP1 UPR activ 14, 697 NFkB inh -83 and Jurkat NFkB conf 19.
`O=C(c1ccc(Cl)cc1)c1cc([N+](=O)[O-])ccc1N1CCOCC1` gave CHOP UPR activ -2, CHOP inh 15, Jurkat NFkB inh 70*, XBP1 UPR activ 9, 697 NFkB inh 8 and Jurkat NFkB conf 41.
`Cc1c(C(=O)C(=O)N2c3ccc(F)cc3CCC2C)c2ccccc2n1C` (centres undefined) gave CHOP UPR activ -1, CHOP inh 16, Jurkat NFkB inh 65*, XBP1 UPR activ 4, 697 NFkB inh -64 and Jurkat NFkB conf 32.
COc1ccc(CCNc2cc(N3CCN(C(=O)c4ccccc4F)CC3)ccc2[N+](=O)[O-])cc1OC was read as CHOP UPR activ -4, CHOP inh -14, Jurkat NFkB inh 58*, XBP1 UPR activ 7, 697 NFkB inh -16 and Jurkat NFkB conf 67*.
